From PubChem
Hits are enriched below; roughly 1.7% of the tested compounds scored in any of these assays.
Neddylation inh: cullin neddylation inhibition | hit rate 0.58% among 360,000 | TR-FRET cullin neddylation, biochemical | AID 651699 | P61081+Q13564 | inhibition, % at 25 µM; in the data active means inhibition above about 36%
Target sequence (P61081 whole entry, looked up): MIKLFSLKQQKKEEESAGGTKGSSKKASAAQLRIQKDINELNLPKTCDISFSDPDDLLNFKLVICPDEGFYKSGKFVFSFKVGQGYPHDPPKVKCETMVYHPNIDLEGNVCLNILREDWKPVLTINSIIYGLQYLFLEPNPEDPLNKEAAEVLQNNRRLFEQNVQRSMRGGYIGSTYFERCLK
Target sequence (Q13564 whole entry, looked up): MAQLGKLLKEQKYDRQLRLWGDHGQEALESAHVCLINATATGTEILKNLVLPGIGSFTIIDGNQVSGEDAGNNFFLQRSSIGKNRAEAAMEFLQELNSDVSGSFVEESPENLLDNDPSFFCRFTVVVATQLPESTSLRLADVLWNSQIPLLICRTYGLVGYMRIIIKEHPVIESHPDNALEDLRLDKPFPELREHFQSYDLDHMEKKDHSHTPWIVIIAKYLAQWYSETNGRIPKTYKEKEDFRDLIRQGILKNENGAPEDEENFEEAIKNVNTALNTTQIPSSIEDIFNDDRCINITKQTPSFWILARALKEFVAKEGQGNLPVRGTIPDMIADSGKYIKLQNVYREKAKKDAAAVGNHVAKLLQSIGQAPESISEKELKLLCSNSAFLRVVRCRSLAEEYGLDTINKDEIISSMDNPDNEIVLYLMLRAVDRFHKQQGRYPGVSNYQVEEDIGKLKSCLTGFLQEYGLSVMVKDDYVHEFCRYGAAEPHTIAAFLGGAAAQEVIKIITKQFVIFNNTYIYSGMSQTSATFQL
Arr AP2 block: human beta-arrestin and AP2 interaction inhibition | FITC-arrestin peptide / GST-AP2 beads, flow cytometry; AP2 beta2 appendage carries R879A mutation | inhibition, % at 10 µM | hit rate 0.31% among 340,000 | AID 504490;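 active means inhibition above a set limit, near 3 SD of compounds lacking own fluorescence, cut at about 54% in these data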;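 further: plate controls were DMSO wells for no effect and 5 µM unlabelled arrestin peptide for full effect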
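Material – GST-tagged AP2 beta2-adaptin appendage (R879A) on 4 µm glutathione beads · Probe or stimulus – fluorescein-tagged arrestin peptide at 50 nM final · Timing – 12 min plus 1 h, RT · Detection – bead flow cytometry, FITC channel · Read-out basis – inhibition as reduced fluorescein signal on beads, percent · Medium – PBS plus Tween 20 (0.05%) and BSA (0.1%)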
DSG3 Ab inh: blocks pemphigus antibody binding to human desmoglein-3. binding (percent of control), % at 10 µM. AID 588358. DSG3-coupled beads, scFv-anti-DSG3-GFP binding, flow cytometry; active compounds read low. hit rate 0.48% among 310,000;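 active means binding more than 3 SD below its plate's average and above zero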;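 further: hits lower antibody fragment binding to DSG3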
Efflux pump mplx: blocks antifungal efflux pumps in multiplex yeast assay; inhibition, % at 10 µM; S. cerevisiae Candida pump triplex, Nile Red efflux; hit rate 0.44% among 330,000; AID 485275;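 active means plate passing quality check with inhibition over a set limit, or well fluorescence over plate mean plus 4 SD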;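 further: Nile Red retained in pooled yeast measured as flow cytometry median fluorescence; 0% = buffer negative control and 100% = Enniatin B positive control; higher means more Nile Red kept so more efflux inhibition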
Yeast cmpd fluor: flagged as fluorescent in efflux inhibitor counter-screen. shares compounds with Efflux pump mplx. S. cerevisiae AD/pABC3, compound fluorescence, flow cytometry. fluorescence ratio to DMSO, % at 10 µM. hit rate 4% among 1,700;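 active means fluorescence ratio to DMSO above its plate's cutoff, the plate mean ratio plus 5 SD, cut at about 210% in these data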;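 further: unstained yeast with no Nile Red so the signal is compound autofluorescence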
Mdr1 pump inh: inhibitors of Candida albicans Mdr1 efflux pump; inhibition, % at 10 µM; S. cerevisiae AD/CaMDR1, Nile Red efflux, flow cytometry; shares compounds with Efflux pump mplx; hit rate 1% among 1,700; in the data active means inhibition above about 26%;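 further: 0% = DMSO vehicle and 100% = reference inhibitor; higher means more Nile Red retained so more efflux inhibition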
CaCdr2 efflux inh: inhibitors of Candida albicans Cdr2 efflux pump; S. cerevisiae AD/CaCDR2, Nile Red retention, flow cytometry; shares compounds with Efflux pump mplx; hit rate 4% among 1,700; Nile Red retention ratio vs DMSO, % at 10 µM; in the data active means Nile Red retention ratio vs DMSO above about 190%;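 further: higher ratio means more blocking of Cdr2 efflux of the dye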
Cdr1 pump inh: Candida Cdr1 efflux pump inhibition; hit rate 1% among 1,700; AID 588522; inhibition, % at 10 µM; S. cerevisiae AD/CaCDR1, Nile Red efflux, flow cytometry; shares compounds with Efflux pump mplx;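 active means inhibition above the screen-wide mean plus twice its standard deviation, cut at about 32% in these data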
* marks the source's active call; other numbers are inactive results; i = inactive; ? = inconclusive; . = not tested or not shown; + = active, no number.

SMILES	Neddylation inh	Arr AP2 block	DSG3 Ab inh	Efflux pump mplx	Yeast cmpd fluor	Mdr1 pump inh	CaCdr2 efflux inh	Cdr1 pump inh
COc1ccc(CNc2ncnc3c2[nH]c2ccccc23)cc1	35	-10	100	0	.	.	.	.
CN1CCN(C(=O)CSc2ccc(C(F)(F)F)cc2[N+](=O)[O-])CC1	-18	-5	100	14*	108	0	120	0
CC1(C(=O)NS(=O)(=O)c2ccc(C#N)cc2)CCN1C(=O)c1ccccc1CCc1ccccc1 (centres undefined)	3	.	.	.	.	.	.	.
O=C(O)C(Cc1c[nH]c2ccccc12)NS(=O)(=O)c1cccc2nsnc12 (centres undefined)	-33	-3	96	24*	79	0	95	0
COc1ccccc1Cn1c(=O)c2ccccc2n2c(SCC(=O)N3CCCCC3)nnc12	16	2	106	1.6*	111	0	110	0
N#C/C(=C\c1ccc([N+](=O)[O-])o1)c1nc2ccccc2[nH]1	.	.	.	5.1*	+	4	478*	2
O=C(Nc1nc2ccc(SC(F)F)cc2s1)c1ccc(NS(=O)(=O)c2ccc(F)c(F)c2)cc1	.	2	107	0	.	.	.	.
Cc1ccc(CC(NC(=O)c2ccccc2)C(=O)NC(C)C(=O)O)cc1 (centres undefined)	-5	13	93	1.5*	98	-1	91	0
COc1ccc(C(=O)CSc2nnc(CNc3ccc(C)cc3C)n2Cc2ccco2)cc1	-6	-13	.	1.1*	106	0	103	0
COCCCn1c(=S)[nH]c2sc3c(c2c1=O)CCCC3	-22	-1	102	0	.	.	.	.
COc1ccccc1C(=O)N(NC(=O)Oc1ccccc1)C(C)(C)C	1	25	94	5.8*	99	0	112	0
CCOc1ccccc1-c1nc(-c2ccncc2)no1	-7	-11	96	0	.	.	.	.
Cc1cc(C)cc(NC(=O)C2C3C=CC4(O3)C2C(=O)N(CCCN(C)C)C4C(=O)NC2CCCC(C)C2C)c1 (centres undefined)	-7	-5	109	0	.	.	.	.
CCC(C)NC(=O)c1cn(CCOC)c(=O)c2c1c1ccccc1n2C (centres undefined)	31	1	93	0	.	.	.	.
COc1ccc(Br)cc1/C=c1\sc2nc(-c3ccco3)nn2c1=O	5	9	90	1.1*	107	0	109	0
CCOC(=O)N1CCN(C(=O)c2cccn3c(=O)c4sccc4nc23)CC1	.	-5	105	0	.	.	.	.
COc1ccccc1-c1c(NC(=O)C(C)C)n(C)c2ccccc2c1=O	26	14	111	0	.	.	.	.
C=CCN(C(=O)c1ccc(Cl)cc1)c1ccccc1C(=O)NCC(=O)O	9	0	110	0	.	.	.	.
CCOC(=O)c1c(/N=C/N(C)C)sc(/C=N/Nc2ccccc2)c1-c1ccc(Cl)cc1	-50	0	98	0.6*	103	0	114	0
CCN(CC)CCn1c(NS(=O)(=O)c2ccc(C)cc2)nc2ccccc21	6	-3	139	0	.	.	.	.
COc1ccc(-n2c(Cc3cccn3C)nnc2SCC(=O)NCCc2ccccc2)cc1	2	11	93	6.7*	103	0	98	0
CC1CCN(C(=O)c2ccc(S(=O)(=O)Cc3ccccc3F)c([N+](=O)[O-])c2)CC1	-26	-8	94	5.8*	111	0	102	0
c1ccc(OCCN2CCN(C(c3ccccc3)c3ccccc3)CC2)cc1	-3	-3	120	0	.	.	.	.
Cc1ccc(CN2CC(C(=O)Nc3ccc(S(=O)(=O)N4CCCCC4)cc3)CC2=O)cc1 (centres undefined)	-2	-4	.	16*	97	0	110	0
COc1cc(/C=N/N2CCN(c3ccc(Cl)cc3)CC2)cc(OC)c1OC(C)=O	3	-11	98	1.2*	89	0	108	0
SMILES	Neddylation inh	Arr AP2 block	DSG3 Ab inh	Efflux pump mplx	Yeast cmpd fluor	Mdr1 pump inh	CaCdr2 efflux inh	Cdr1 pump inh
Cc1ccc(C(=O)CCC(=O)N2CCN(c3ccccc3O)CC2)cc1	1	38	109	0	.	.	.	.
COc1cc(CNC(=O)CCn2nc(C)c3c(C)n(-c4ccccc4)nc3c2=O)cc(OC)c1OC	-2	-10	87	0	.	.	.	.
c1cncc(CNc2ncnc3ccc(-c4ccoc4)cc23)c1	17	7	106	1	.	.	.	.
COc1ccc2[nH]c3c(C)c4ccncc4c(C)c3c2c1	42*	14	.	2.8*	125	0	103	0
Cc1cc(C)cc(-n2ncc3c2CCCC3NC(=O)c2cc(C)[nH]n2)c1 (centres undefined)	7	12	?	0	106	0	98	0
CCOc1ccc(C(=O)NCc2ccccc2)cc1Br	-2	3	99	1	.	.	.	.
Nc1ncnc2c1nc(N1CCCCC1)n2[C@@H]1O[C@H](CO)[C@@H](O)[C@H]1O	-20	10	102	2.3*	104	0	92	0
CC(C)C[C@@H](CSc1ccccc1)N1CCN(CC(C)C)CCC1=O	-10	14	99	0	.	.	.	.
O=C(O)c1ccc2c(=O)n3c(nc2c1)/C(=C/c1ccccc1OC(F)F)CC3	29	7	87	-1	.	.	.	.
Cc1nc2c(c(=O)n1CCC1=CCCCC1)c1nc3ccccc3nc1n2/N=C/c1ccccc1	19	0	.	0	.	.	.	.
O=C(CSc1cccc[n+]1[O-])Nc1ccccc1Oc1ccccc1	9	-16	.	1.0*	110	0	119	0
OC(CCc1cccc(Cl)c1)c1cccs1 (centres undefined)	-6	-1	93	0	.	.	.	.
Nc1cc(Cl)nnc1Cl	-4	6	91	.	.	.	.	.
Cc1noc(C)c1COC(=O)c1ccc(F)c(S(=O)(=O)N2CCOCC2)c1	-3	-3	100	0	.	.	.	.
O=C(O)c1cc2nc(-c3ccccc3)cc(C(F)(F)F)n2n1	-12	7	100	0	.	.	.	.
O=C(Nc1ccccc1Cl)c1ccccc1Oc1ccc(C(F)(F)F)cc1[N+](=O)[O-]	-22	7	.	0.4*	107	0	101	0
O=C(CC1Sc2ccccc2NC1=O)Nc1ccccc1[N+](=O)[O-] (centres undefined)	-27	8	128	18*	100	0	94	0
Cc1ccc(-c2nc3s/c(=C\c4ccco4)c(=O)n3n2)cc1	-11	-2	80	0.8*	97	0	97	0
Cc1nn(-c2ccc(N3CCOCC3)nn2)c(C)c1CCC(=O)NCc1ccc(F)cc1	13	-12	105	0	.	.	.	.
